Hits are enriched below; roughly 2.6% of the tested compounds scored in any of these assays.
SENP1 FRET inh: blocks the human SENP1 SUMO protease catalytic domain | inhibition, % at 10 µM | hit rate 0.21% among 360,000 | Q9P0U3 | recombinant SENP1 catalytic domain, CyPet-SUMO1-YPet FRET cleavage | AID 624204;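 active = inhibition at least 30% at 10 µM, raw YFP signal under a set limit, fluorescence ratio 0.5 to 1.5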
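material = recombinant human SENP1 catalytic domain, His6-tagged | quantity = 20 pM enzyme | reagent = 25 nM SUMO1 FRET substrate | compound dosing = 10 µM single point, 0.5% DMSO | timing = 50 min enzyme reaction, room temperature, light-protected | detection = FRET, CFP and YFP emission | control set = no-enzyme low, enzyme-DMSO high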
SENP8 block-1: inhibitors of human SENP8 protease; recombinant SENP8, Nedd8 substrate fluorescence; Q96LD8; inhibition, % at 20 µM; AID 602440; hit rate 0.64% among 360,000; in the data active = inhibition mostly above about 40%, no sharp cut-off; inactive = mostly below about 27%
Target sequence (Q96LD8 whole entry, looked up): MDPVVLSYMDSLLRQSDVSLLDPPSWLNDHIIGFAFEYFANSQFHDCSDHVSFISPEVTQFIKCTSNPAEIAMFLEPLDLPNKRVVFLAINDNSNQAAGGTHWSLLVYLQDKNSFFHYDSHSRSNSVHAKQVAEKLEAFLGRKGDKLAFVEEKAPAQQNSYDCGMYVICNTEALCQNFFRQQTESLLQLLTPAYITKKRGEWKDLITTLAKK
SENP7 inh: inhibitors of human SENP7 protease. Q9BQF6. recombinant SENP7, Z-RLRGG-aminoluciferin luminescence, 40 min. hit rate 1.5% among 330,000. inhibition, % at 5 µM;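 active = inhibition above about 50% at the single test dose, limit read from the data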
Platelet DG rel: platelet dense granule release activity; human platelet-rich plasma, SFLLRN dense granule ATP release, luminescence; inhibition, %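 (compounds screened at 7.5 µM in platelet-rich plasma)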; hit rate 0.22% among 300,000; AID 1663;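 active = mean replicate score, as percent of positive control, at or above 50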
SENP8 block-2: blocks the human protease SENP8; Q96LD8; purified SENP8, Z-RLRGG-aminoluciferin cleavage, luminescence; inhibition, % at 10 µM; hit rate 1.2% among 330,000; in the data active = inhibition above about 50%
SENP6 block: SENP6 protease inhibition; Recombinant SENP6 catalytic domain, aminoluciferin luminescence; Q9GZR1; inhibition, % at 10 µM; hit rate 1.8% among 330,000;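 active = inhibition above about 50% at the single tested dose, limit read from the data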
Target sequence (Q9GZR1 628-1112 limits assumed): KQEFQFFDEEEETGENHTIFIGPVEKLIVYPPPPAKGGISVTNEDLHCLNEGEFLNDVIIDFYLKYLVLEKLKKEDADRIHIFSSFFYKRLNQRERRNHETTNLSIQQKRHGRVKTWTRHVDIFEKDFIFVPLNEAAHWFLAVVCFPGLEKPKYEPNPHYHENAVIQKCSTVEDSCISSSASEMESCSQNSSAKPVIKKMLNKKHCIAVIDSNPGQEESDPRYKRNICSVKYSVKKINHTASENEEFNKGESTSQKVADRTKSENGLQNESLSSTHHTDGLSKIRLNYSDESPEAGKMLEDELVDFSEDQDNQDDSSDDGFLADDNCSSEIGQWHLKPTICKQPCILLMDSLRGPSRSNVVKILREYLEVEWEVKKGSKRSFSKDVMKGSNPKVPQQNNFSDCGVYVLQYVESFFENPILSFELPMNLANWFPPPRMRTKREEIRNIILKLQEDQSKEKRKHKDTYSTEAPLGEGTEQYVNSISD
SENP1 conf: confirmation of human SENP1 SUMO protease inhibitors | hit rate 34% among 520 | recombinant SENP1, CyPet-SUMO1-YPet FRET cleavage | shares compounds with SENP1 FRET inh | inhibition, % at 10 µM; in the data active = inhibition mostly above about 35%, no sharp cut-off; inactive = mostly below about 32%
SENP1 kin conf: SENP1 (human) inhibition, kinetic confirmation. shares compounds with SENP1 FRET inh. recombinant SENP1, CyPet-SUMO1-YPet FRET kinetic cleavage. inhibition, % at 10 µM. hit rate 26% among 520. AID 651690; in the data active = inhibition mostly above about 32%, no sharp cut-off; inactive = mostly below about 29%
Of the large screens only hits and unclear results are named; the others gave an inactive call (follow-up assays come after a bar, where shown).

Cc1ncc([N+](=O)[O-])n1S(=O)(=O)c1cc(Cl)ccc1Cl	none
CCCCNC(=O)NC1CCCC1	none
O=C(NCC1CC1)c1onc(CSc2ccncc2)c1C(=O)NCC1CC1	none
Cc1cc(O)c(Sc2ncn[nH]2)cc1NS(=O)(=O)c1ccc(Cl)cc1	none (no result: Platelet DG rel)
CCCCC(=O)OCC(=O)C1(O)Cc2c(O)c3c(c(O)c2C(OC2CC(NC(=O)C(F)(F)F)C(O)C(C)O2)C1)C(=O)c1c(OC)cccc1C3=O (centres undefined)	SENP1 FRET inh 95, SENP8 block-1 45 (no result: SENP7 inh, Platelet DG rel, SENP8 block-2, SENP6 block) | SENP1 conf inactive | SENP1 kin conf inactive
COc1ccc(/C=C2\SC(=S)N(CCC(=O)NC3=NCCS3)C2=O)cc1OC	SENP1 FRET inh 53 | SENP1 conf inactive | SENP1 kin conf inactive
Cc1cc(C)n2c(Nc3c(C)cccc3C)c(-c3ccccn3)nc2n1	SENP1 FRET inh 63 (no result: SENP7 inh, Platelet DG rel, SENP8 block-2, SENP6 block) | SENP1 conf inactive | SENP1 kin conf inactive
COc1ccc2nc(Nc3nc4cc5c(cc4s3)OCO5)sc2c1	none
CC1(C)c2ssc(=S)c2-c2ccccc2N1C(=O)c1ccco1	SENP1 FRET inh 32 | SENP1 conf inactive | SENP1 kin conf inactive
Cc1cc(N2CCN(c3nc(-c4ccc([N+](=O)[O-])cc4)cs3)CC2)c2ccccc2n1	SENP1 FRET inh 45 | SENP1 conf inactive | SENP1 kin conf inactive
Cc1ccc(OCCn2cnc3c2c(=O)n(C)c(=O)n3C)cc1	none
CC(=O)Oc1ccc(/C=C2/SC(=S)N(Cc3ccccc3)C2=O)cc1	SENP1 FRET inh 74 | SENP1 conf inactive | SENP1 kin conf inactive
O=C(O)c1ccc(N/N=C/c2cccc3nccnc23)cc1	SENP1 FRET inh 53 | SENP1 conf 46 | SENP1 kin conf 39
COc1cc(Cn2c3ccc(NC(=O)CC(C)C(F)(F)F)cc3c(=O)n2C)ccc1F (centres undefined)	SENP1 FRET inh 31 (no result: SENP7 inh, Platelet DG rel, SENP8 block-2, SENP6 block) | SENP1 conf inactive | SENP1 kin conf inactive
COc1ccc(OC)c(S(=O)(=O)Nc2cccc3ccccc23)c1	none
Nc1cc2c(cc1[N+](=O)[O-])-c1ccccc1C2=NO	SENP1 FRET inh 32 (no result: SENP7 inh, Platelet DG rel, SENP8 block-2, SENP6 block) | SENP1 conf inactive | SENP1 kin conf inactive
N/C(=N\OC(=O)COc1ccc(Br)cc1Cl)c1ccncc1	none (no result: SENP7 inh, Platelet DG rel, SENP8 block-2, SENP6 block)
Cc1onc(-c2ccccc2Cl)c1-c1nc(-c2ccncc2)no1	none
Cc1cc(-n2nc3ccccc3n2)c(O)c([N+](=O)[O-])c1	none
COc1ncc(-c2ccc(N3C(c4ccc([N+](=O)[O-])cc4)=Cc4ccccc4C3CC(C)=O)cc2)cn1 (centres undefined)	SENP1 FRET inh 48 (no result: SENP7 inh, Platelet DG rel, SENP8 block-2, SENP6 block) | SENP1 conf inactive | SENP1 kin conf inactive
O=C(CN1CCSC1=O)Nc1ccc(N2CCOCC2)cc1	none (no result: Platelet DG rel)
Nc1ccc(CCNc2ncnc3c2ncn3[C@@H]2O[C@H](CO)[C@@H](O)[C@H]2O)cc1	none
Fc1ccc(-c2cnn3c(-c4cccs4)ccnc23)cc1	SENP1 FRET inh 56 (no result: SENP7 inh, SENP8 block-2, SENP6 block) | SENP1 conf inactive | SENP1 kin conf inactive
COc1ccc(OC)c(/C=C2\SC(=S)N(N3CCOCC3)C2=O)c1	SENP1 FRET inh 39 | SENP1 conf inactive | SENP1 kin conf inactive
CN(C)C(=O)c1c(NC(=O)c2ccco2)sc2c1CCCCC2	none
CCCCN(CC)C(=O)c1cc2cc3ccc(OC)cc3nc2o1	none
COC(=O)c1ccc(NC(=O)c2cccc(NC(=O)c3ccccc3)c2)cc1	none
COc1ccc(NC(=O)CC#N)cc1OC	SENP1 FRET inh 53 | SENP1 conf inactive | SENP1 kin conf inactive
CSc1ccc(/C=N/NC(=O)c2ccc(C)c(C)c2)cc1	none
Cc1ccc(-c2csc3nc(-c4ccncc4)[nH]c(=O)c23)cc1	SENP1 FRET inh 43 | SENP1 conf 40 | SENP1 kin conf inactive
Cc1cccc(C)c1NC(=O)C1C(c2ccccc2)=Nc2ccccc2N1C(=O)c1cnccn1 (centres undefined)	SENP1 FRET inh 37 (no result: SENP7 inh, Platelet DG rel, SENP8 block-2, SENP6 block) | SENP1 conf inactive | SENP1 kin conf inactive
Cc1cc(C(=O)COC(=O)Cc2ccc(Br)cc2)c(C)n1C	none (no result: Platelet DG rel)
O=C(c1cc(-c2cccnc2)nc2ccccc12)N1CCN(S(=O)(=O)c2cccs2)CC1	none (no result: Platelet DG rel)
COC(=O)[C@]12CCCCC=C1N(Cc1ccco1)C(=O)[C@H](CC(=O)NCc1ccccc1)C2	none (no result: SENP7 inh, Platelet DG rel, SENP8 block-2, SENP6 block)
O=C1c2cc(Cl)ccc2-c2c(O)cc(Cl)cc21	SENP1 FRET inh 49 (no result: SENP7 inh, Platelet DG rel, SENP8 block-2, SENP6 block) | SENP1 conf inactive | SENP1 kin conf inactive
O=C1C=C(c2cccc(Cl)c2O)C[C@@H](c2ccc(Cl)cc2)C1	SENP1 FRET inh 58 (no result: Platelet DG rel) | SENP1 conf 99 | SENP1 kin conf 76
COc1ccc(N=Nc2nc3cc(Br)c(Br)cc3n2C)c(OC)c1	SENP1 FRET inh 61 (no result: SENP7 inh, Platelet DG rel, SENP8 block-2, SENP6 block) | SENP1 conf inactive | SENP1 kin conf 44
CCCSc1nc(-c2ccccc2)cc(C(F)(F)F)c1C#N	none
Nc1cc([N+](=O)[O-])ccc1Nc1ccccc1	SENP1 FRET inh 56 | SENP1 conf 39 | SENP1 kin conf inactive
Cn1c(N)c(C(=O)COC(=O)c2cc(S(=O)(=O)NCc3ccccc3)ccc2O)c(=O)n(C)c1=O	none (no result: SENP7 inh, Platelet DG rel, SENP8 block-2, SENP6 block)
COC(=O)c1ccc(N/N=C/c2cc([N+](=O)[O-])cc(OC)c2O)cc1	SENP1 FRET inh 49 | SENP1 conf inactive | SENP1 kin conf inactive
Cc1ccc2ccccc2c1C(O)c1ncc(-c2ccc(C(F)(F)F)cc2)[nH]1 (centres undefined)	none (no result: SENP7 inh, Platelet DG rel, SENP8 block-2, SENP6 block)
Cc1[nH]c(=S)c(C#N)c(-c2ccccc2)c1C(=O)Nc1ccccc1	SENP1 FRET inh 55 | SENP1 conf inactive | SENP1 kin conf inactive
C[C@H](NC(=O)OC(C)(C)C)C(=O)N/N=C/c1cccc2nccnc12	none (no result: Platelet DG rel)
CCSC1=N/C(=C\C=C2/Oc3ccccc3N2CC)C(=O)S1	SENP1 FRET inh 43 | SENP1 conf inactive | SENP1 kin conf inactive
Fc1ccc(Nc2nc3ccccc3s2)cc1	none
O=c1oc2ccccc2cc1-c1ccc(O)cc1O	none
C=CCN(C(=O)c1csnn1)C(C(=O)NC1CCCC1)c1c(F)cccc1Cl (centres undefined)	none
CCOC(=O)C1=C(COC(=O)c2ccc3ccccc3c2O)NC(=O)NC1C (centres undefined)	SENP1 FRET inh 38 (no result: Platelet DG rel) | SENP1 conf inactive | SENP1 kin conf inactive
O=C(NCC1CCCO1)c1cccc(S(=O)(=O)Nc2ccc(F)cc2)c1 (centres undefined)	none (no result: Platelet DG rel)
COc1ccc(NC2=Nc3cccc4cccc2c34)cc1	SENP1 FRET inh 77 | SENP1 conf 57 | SENP1 kin conf inactive
NS(=O)(=O)c1ccc(N/N=C/c2ccc(C(=O)O)cc2)c([N+](=O)[O-])c1	none

Screening data: PubChem BioAssay, several laboratories
